In ChEMBL document CHEMBL3877325, “Novel salicylanilides from 4,5-dihalogenated salicylic acids: Synthesis, antimicrobial activity and cytotoxicity” (Bioorg Med Chem, 2017):
≈ marks a conversion by molar mass, not a printed value.

What was measured:
Assay type in all cases: functional
[1] = tested on: Mycobacterium tuberculosis; assay: Antimycobacterial activity against extensively drug resistant Mycobacterium tuberculosis Praha 131 after 14 days by micromethod; conditions: Praha 131, 336 h
Outline: (§1)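 MIC micromethod in Šula's semisynthetic medium at 37 °C, read after 14 and 21 days. Compounds added as DMSO solutions at 500 down to 0.5 µM (twofold-type series: 500, 250, 125, 62.5, 32, 16, 8, 4, 2, 1, 0.5 µM). Isoniazid standard given in sterile water.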

[2] = tested on: Mycobacterium tuberculosis; assay: Antimycobacterial activity against multidrug resistant Mycobacterium tuberculosis Praha 4 after 21 days by micromethod; conditions: Praha 4, 504 h
Outline: (§2)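 Multidrug-resistant M. tuberculosis strains, each inoculated at 10^-3 dilution; 234/2005 is resistant to INH, RIF, rifabutin, streptomycin, ethambutol and ofloxacin. MIC determined by micromethod in Šula's semisynthetic medium at 37 °C after 14 and 21 days. Compounds added from DMSO at 0.5–500 µM.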

[3] = tested on: Mycobacterium tuberculosis; assay: Antimycobacterial activity against multidrug resistant Mycobacterium tuberculosis 9449/2007 after 21 days by micromethod; conditions: 9449/2007, 504 h; outline: as §2
[4] = tested on: Mycobacterium tuberculosis; assay: Antimycobacterial activity against extensively drug resistant Mycobacterium tuberculosis Praha 131 after 21 days by micromethod; conditions: Praha 131, 504 h; outline: as §1
[5] = tested on: Mycobacterium tuberculosis; assay: Antimycobacterial activity against multidrug resistant Mycobacterium tuberculosis Praha 1 after 21 days by micromethod; conditions: Praha 1, 504 h; outline: as §2
[6] = tested on: Mycobacterium tuberculosis; assay: Antimycobacterial activity against multidrug resistant Mycobacterium tuberculosis Praha 1 after 14 days by micromethod; conditions: Praha 1, 336 h; outline: as §2
[7] = tested on: Mycobacterium tuberculosis; assay: Antimycobacterial activity against multidrug resistant Mycobacterium tuberculosis 242/2015 after 14 days by micromethod; conditions: 242/2015, 336 h; outline: as §2
[8] = tested on: Mycobacterium tuberculosis; assay: Antimycobacterial activity against multidrug resistant Mycobacterium tuberculosis 9449/2007 after 14 days by micromethod; conditions: 9449/2007, 336 h; outline: as §2
[9] = tested on: Mycobacterium tuberculosis; assay: Antimycobacterial activity against multidrug resistant Mycobacterium tuberculosis 234/2005 after 14 days by micromethod; conditions: 234/2005, 336 h; outline: as §2
[10] = tested on: Mycobacterium tuberculosis; assay: Antimycobacterial activity against multidrug resistant Mycobacterium tuberculosis 242/2015 after 21 days by micromethod; conditions: 242/2015, 504 h; outline: as §2
[11] = tested on: Mycobacterium tuberculosis; assay: Antimycobacterial activity against multidrug resistant Mycobacterium tuberculosis 234/2005 after 21 days by micromethod; conditions: 234/2005, 504 h; outline: as §2
[12] = tested on: Mycobacterium tuberculosis; assay: Antimycobacterial activity against multidrug resistant Mycobacterium tuberculosis Praha 4 after 14 days by micromethod; conditions: Praha 4, 336 h; outline: as §2

| SMILES | MIC [1] | MIC [2] | MIC [3] | MIC [4] | MIC [5] | MIC [6] | MIC [7] | MIC [8] | MIC [9] | MIC [10] | MIC [11] | MIC [12] |
| --- | --- | --- | --- | --- | --- | --- | --- | --- | --- | --- | --- | --- |
| NNC(=O)c1ccncc1 [ISONIAZID] | 16 µM (≈ 2.19 µg/mL) | 16 µM (≈ 2.19 µg/mL) | 16 µM (≈ 2.19 µg/mL) | 16 µM (≈ 2.19 µg/mL) | 16 µM (≈ 2.19 µg/mL) | 16 µM (≈ 2.19 µg/mL) | 16 µM (≈ 2.19 µg/mL) | 16 µM (≈ 2.19 µg/mL) | 16 µM (≈ 2.19 µg/mL) | 16 µM (≈ 2.19 µg/mL) | 32 µM (≈ 4.39 µg/mL) | 16 µM (≈ 2.19 µg/mL) |
| O=C(Nc1ccc(C(F)(F)F)cc1)c1cc(Br)ccc1O | 2 µM (≈ 0.72 µg/mL) | 4 µM (≈ 1.44 µg/mL) | 1 µM (≈ 0.36 µg/mL) | 4 µM (≈ 1.44 µg/mL) | 1 µM (≈ 0.36 µg/mL) | 1 µM (≈ 0.36 µg/mL) | 1 µM (≈ 0.36 µg/mL) | 2 µM (≈ 0.72 µg/mL) | 2 µM (≈ 0.72 µg/mL) | 2 µM (≈ 0.72 µg/mL) | 4 µM (≈ 1.44 µg/mL) | 2 µM (≈ 0.72 µg/mL) |
| O=C(Nc1ccc(C(F)(F)F)cc1)c1ccc(Br)cc1O | 1 µM (≈ 0.36 µg/mL) | 2 µM (≈ 0.72 µg/mL) | 1 µM (≈ 0.36 µg/mL) | 1 µM (≈ 0.36 µg/mL) | 1 µM (≈ 0.36 µg/mL) | 1 µM (≈ 0.36 µg/mL) | 1 µM (≈ 0.36 µg/mL) | 1 µM (≈ 0.36 µg/mL) | 1 µM (≈ 0.36 µg/mL) | 1 µM (≈ 0.36 µg/mL) | 2 µM (≈ 0.72 µg/mL) | 1 µM (≈ 0.36 µg/mL) |
| O=C(Nc1ccc(C(F)(F)F)cc1)c1cc(Cl)ccc1O | 0.5 µM (≈ 0.158 µg/mL) | 0.5 µM (≈ 0.158 µg/mL) | 0.5 µM (≈ 0.158 µg/mL) | 0.5 µM (≈ 0.158 µg/mL) | 0.5 µM (≈ 0.158 µg/mL) | 0.5 µM (≈ 0.158 µg/mL) | 0.5 µM (≈ 0.158 µg/mL) | 0.5 µM (≈ 0.158 µg/mL) | 0.5 µM (≈ 0.158 µg/mL) | 0.5 µM (≈ 0.158 µg/mL) | 0.5 µM (≈ 0.158 µg/mL) | 0.5 µM (≈ 0.158 µg/mL) |
| O=C(Nc1ccc(C(F)(F)F)cc1)c1cc(Br)c(Br)cc1O | 2 µM (≈ 0.878 µg/mL) | 2 µM (≈ 0.878 µg/mL) | 1 µM (≈ 0.439 µg/mL) | 2 µM (≈ 0.878 µg/mL) | 1 µM (≈ 0.439 µg/mL) | 1 µM (≈ 0.439 µg/mL) | 1 µM (≈ 0.439 µg/mL) | 2 µM (≈ 0.878 µg/mL) | 2 µM (≈ 0.878 µg/mL) | 2 µM (≈ 0.878 µg/mL) | 2 µM (≈ 0.878 µg/mL) | 2 µM (≈ 0.878 µg/mL) |
| O=C(Nc1ccc(C(F)(F)F)cc1)c1cc(Cl)c(Cl)cc1O | 1 µM (≈ 0.35 µg/mL) | 2 µM (≈ 0.7 µg/mL) | 1 µM (≈ 0.35 µg/mL) | 2 µM (≈ 0.7 µg/mL) | 1 µM (≈ 0.35 µg/mL) | 1 µM (≈ 0.35 µg/mL) | 1 µM (≈ 0.35 µg/mL) | 2 µM (≈ 0.7 µg/mL) | 1 µM (≈ 0.35 µg/mL) | 1 µM (≈ 0.35 µg/mL) | 2 µM (≈ 0.7 µg/mL) | 1 µM (≈ 0.35 µg/mL) |
| O=C(Nc1ccc(C(F)(F)F)cc1)c1cc(Br)c(Cl)cc1O | 2 µM (≈ 0.789 µg/mL) | 2 µM (≈ 0.789 µg/mL) | 2 µM (≈ 0.789 µg/mL) | 2 µM (≈ 0.789 µg/mL) | 2 µM (≈ 0.789 µg/mL) | 2 µM (≈ 0.789 µg/mL) | 2 µM (≈ 0.789 µg/mL) | 2 µM (≈ 0.789 µg/mL) | 2 µM (≈ 0.789 µg/mL) | 2 µM (≈ 0.789 µg/mL) | 2 µM (≈ 0.789 µg/mL) | 2 µM (≈ 0.789 µg/mL) |
| O=C(Nc1ccc(C(F)(F)F)cc1)c1cc(Cl)c(Br)cc1O | 2 µM (≈ 0.789 µg/mL) | 4 µM (≈ 1.58 µg/mL) | 2 µM (≈ 0.789 µg/mL) | 2 µM (≈ 0.789 µg/mL) | 2 µM (≈ 0.789 µg/mL) | 2 µM (≈ 0.789 µg/mL) | 2 µM (≈ 0.789 µg/mL) | 2 µM (≈ 0.789 µg/mL) | 2 µM (≈ 0.789 µg/mL) | 2 µM (≈ 0.789 µg/mL) | 2 µM (≈ 0.789 µg/mL) | 2 µM (≈ 0.789 µg/mL) |
| O=C(Nc1ccc(C(F)(F)F)cc1)c1ccc(Cl)cc1O | 2 µM (≈ 0.631 µg/mL) | 2 µM (≈ 0.631 µg/mL) | 1 µM (≈ 0.316 µg/mL) | 2 µM (≈ 0.631 µg/mL) | 1 µM (≈ 0.316 µg/mL) | 1 µM (≈ 0.316 µg/mL) | 1 µM (≈ 0.316 µg/mL) | 2 µM (≈ 0.631 µg/mL) | 2 µM (≈ 0.631 µg/mL) | 1 µM (≈ 0.316 µg/mL) | 2 µM (≈ 0.631 µg/mL) | 1 µM (≈ 0.316 µg/mL) |
